From ChEMBL document CHEMBL2406954, “Improved flavodoxin inhibitors with potential therapeutic effects against Helicobacter pylori infection” (J Med Chem, 2013)
In brackets after ≈: the same amount, converted by molar mass. Activity calls are given as the source filed them. The rule behind the calls is not given here.

Experiments:
[1] = tested on: Helicobacter pylori; test: Bactericidal activity against Helicobacter pylori at 2 times MIC; format: functional, organism-based
[2] = Binding affinity to Helicobacter pyroli flavodoxin expressed in Escherichia coli by isothermal titration calorimetry analysis; parameters: species or system Helicobacter pylori
Method in brief: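 ITC at 25°C: degassed 20 µM protein titrated with ~500 µM inhibitor, both in 50 mM EPPS pH 9.0, 5% DMSO. Injection heats fitted to a 1:1 binding model for Kd.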

[3] = Cytotoxicity in human HeLa cells after 24 hrs by XTT assay; format: cell-based
Method in brief: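 HeLa cells, 30,000 per well in DMEM with 10% fetal serum and penicillin/streptomycin. Compound added from DMSO to final 0.1, 0.25, 0.5, 1, 10, 25, 50, 75, 100 µM; DMSO-only controls. 24 h at 37 °C, then medium exchanged for phenol red-free medium, XTT-PMS added, 4 h at 37 °C, absorbance read at 450 and 500 nm. Two experiments, each in triplicate.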

[4] = Therapeutic index, ratio of MCC for human HeLa cells to MIC for Helicobacter pylori; format: cell-based; settings: read-out: TI
[5] = tested on: Helicobacter pylori; test: Antibacterial activity against Helicobacter pylori after 28 hrs by microdilution method; format: functional

SMILES | Activity [1] | Kd [2] [µM] | MCC at 24 h [3] [µM] | selectivity ratio [4] | MIC [5] [µM]
O=[N+]([O-])/C=C/c1cccc(C(F)(F)F)c1 | Active | 7.9 | 40 | 8.4 | 4.75 (≈ 1.03 µg/mL)
CN(C)c1ccc([N+](=O)[O-])c2nonc12 | – | – | 100 | – | –
COc1ccc(CCCSc2ccc([N+](=O)[O-])c3nonc23)cc1 | – | – | 1 | – | –
O=[N+]([O-])/C=C/c1cc(C(F)(F)F)cc(C(F)(F)F)c1 | – | 3.5 | 3.5 | 1.5 | 2.4 (≈ 0.684 µg/mL)
O=[N+]([O-])/C=C/c1ccc(F)cc1Br | – | 19 | 10 | 2.1 | 4.8 (≈ 1.18 µg/mL)
O=C(OCCSc1ccc([N+](=O)[O-])c2nonc12)c1ccc(Cl)cc1Cl | – | – | 4 | – | –
O=[N+]([O-])/C=C/c1ccccc1I | – | 16 | 1 | 0.2 | 4.8 (≈ 1.32 µg/mL)
O=C(Nc1ccc(Cl)cc1Cl)OCCSc1ccc([N+](=O)[O-])c2nonc12 | – | – | 1.7 | – | –
Cc1ccc(Sc2ccc([N+](=O)[O-])c3nonc23)cc1 | – | – | 1.3 | – | –
O=[N+]([O-])C1=Cc2cc(Cl)cc(Cl)c2OC1c1ccc(Br)cc1 (configuration not stated) | – | 25 | – | – | –
O=[N+]([O-])/C=C/c1ccc(I)cc1 | Active | 6.6 | 10 | 9.4 | 1.06 (≈ 0.292 µg/mL)
O=[N+]([O-])C1=Cc2cc(Cl)cc(Cl)c2OC1c1ccc(F)cc1 (configuration not stated) | – | – | 6 | – | –
O=[N+]([O-])/C=C/c1ccc(Cl)c(C(F)(F)F)c1 | – | 2.8 | 5 | 4.7 | 1.06 (≈ 0.267 µg/mL)
O=[N+]([O-])/C=C/c1ccccc1C(F)(F)F | – | 8.8 | 0.1 | 0.04 | 2.4 (≈ 0.521 µg/mL)
COc1ccc(Sc2ccc([N+](=O)[O-])c3nonc23)cc1 | Active | 2.6 | 3 | 1.5 | 2 (≈ 0.607 µg/mL)
O=C(Nc1ccccc1)OCCSc1ccc([N+](=O)[O-])c2nonc12 | – | – | 2.2 | – | –
NS(=O)(=O)c1ccc(SCCO)c2nonc12 | – | – | 100 | – | –
O=[N+]([O-])C1=Cc2cc(Cl)ccc2OC1c1ccc(F)cc1 (configuration not stated) | – | – | 6 | – | –
O=[N+]([O-])/C=C/c1c(F)cc(Cl)cc1F | Active | 7.4 | 20 | 37.7 | 0.53 (≈ 0.116 µg/mL)
COc1ccc(CSc2ccc(N)c3nonc23)cc1 | – | – | 100 | – | –
COc1ccc(C2(C)SCc3cc(C)c(C)cc3CS2)cc1 | – | – | 100 | – | –

SMILES | Activity [1] | Kd [2] [µM] | MCC at 24 h [3] [µM] | selectivity ratio [4] | MIC [5] [µM]
COC(=O)C1=C(c2ccccc2Cl)Oc2ccc([N+](=O)[O-])cc2C1 | – | – | 70 | – | –
O=[N+]([O-])/C=C/c1ccc(F)cc1 | Active | 40 | 20 | 18.9 | 1.06 (≈ 0.177 µg/mL)
O=[N+]([O-])C1=Cc2cc(Cl)ccc2OC1c1ccc(Cl)cc1 (configuration not stated) | – | – | 6 | – | –
O=[N+]([O-])/C=C/c1cc(C(F)(F)F)ccc1F | – | 4.4 | 8 | 15.1 | 0.53 (≈ 0.125 µg/mL)
O=[N+]([O-])/C=C/c1cc(Cl)cc(Cl)c1 | – | 0.67 | 2 | 0.8 | 2.4 (≈ 0.523 µg/mL)
COc1ccc(CSc2ccc(S(N)(=O)=O)c3nonc23)cc1 | – | – | 12 | – | –
O=[N+]([O-])/C=C/c1ccc(Br)cc1 | Active | 4.1 | 8 | 15.1 | 0.53 (≈ 0.121 µg/mL)
O=[N+]([O-])/C=C/c1cc(Cl)cc(Br)c1 | – | 10 | 2.7 | – | –
O=C(O)/C=C/c1cc(C(F)(F)F)cc(C(F)(F)F)c1 | – | – | 100 | – | –
COc1cccc(/C=C(\C)[N+](=O)[O-])c1 | – | 5.5 | 0.7 | 0.3 | 2.4 (≈ 0.464 µg/mL)
O=[N+]([O-])C1=Cc2cc(Cl)cc(Cl)c2OC1c1ccc(I)cc1 (configuration not stated) | – | – | 10 | – | –
O=[N+]([O-])C1=Cc2c(ccc3ccccc23)OC1c1ccc(F)cc1 (configuration not stated) | Active | 0.78 | 10 | 8.3 | 1.2 (≈ 0.386 µg/mL)
O=[N+]([O-])/C=C/c1c(F)c(F)c(F)c(F)c1F | – | 10 | 0.01 | 0.001 | 8 (≈ 1.91 µg/mL)
Brc1cccc2nsnc12 | – | – | 100 | – | –
COc1ccc(CSc2ccc([N+](=O)[O-])c3nonc23)cc1 | – | – | 1.7 | – | –
O=[N+]([O-])C1=Cc2cc(Cl)ccc2NC1c1ccc(F)cc1 (configuration not stated) | – | 33 | – | – | –
CSc1ccc(C2Oc3ccccc3C=C2[N+](=O)[O-])cc1 (configuration not stated) | – | – | 1 | – | –
CCOC(=O)C1=Cc2cc(Cl)cc(Cl)c2OC1c1ccc(F)cc1 (configuration not stated) | – | – | 12 | – | –
COc1ccc(C(=O)OCCSc2ccc([N+](=O)[O-])c3nonc23)cc1 | – | – | 8 | – | –
COC(=O)/C=C/c1cc(C(F)(F)F)cc(C(F)(F)F)c1 | – | – | 100 | – | –
